Screening results: PubChem BioAssay, several laboratories
This is a sample that favours compounds with a hit; in the whole collection about 4.3% have one here.
Yeast superoxide – yeast age-related superoxide inhibition as caloric restriction mimetic. superoxide response (% of plate mean), % at 10 µM. 0.18% of 330,000 active. S. cerevisiae aged cells, superoxide DHE fluorescence; active compounds read low. AID 2690;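 active = superoxide response under a set limit, about three screen SD below normal, cut at about 65% in these data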;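 note: yeast aged for seven days with compound at 30 °C before DHE staining; 100% = average MFI of all compound-treated wells on the plate with controls excluded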
SMARCA2 act – increases SMARCA2 function in MMTV reporter cells. MG213 cells, MMTV-luciferase reporter, dexamethasone, overnight. 1% of 370,000 active. activation, % at 9.1 µM; in the data active = activation above about 7.8%;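 note: 0% = vehicle wells and 100% = reference activator wells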
SR-BI HDL uptake – mouse SR-BI HDL lipid transfer inhibition; 0.96% of 320,000 active; ldlA[mSR-BI] CHO cells, DiI-HDL uptake fluorescence, 3 h; inhibition, % at 12.5 µM;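 active = mean replicate inhibition of at least 70% and a set share of replicates each scoring 70 or more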;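 note: 0% = median of neutral control wells and 100% = median of positive control wells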
Hep lipid drop – modulators of hepatic lipid droplet formation; AML12 mouse hepatocytes, oleate lipid droplets, BODIPY imaging; inhibition, % at 6.5 µM; 0.4% of 240,000 active; AID 1656;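 active = lipid droplet intensity inhibited by at least 50%, with more than 500 cells counted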
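Material – AML12 mouse liver cells · Also added – oleate loading, 100 µM · Compound dosing – 6.5 µM single-point dosing · Times – overnight treatment with compound plus oleate · Measured by – fluorescence imaging, 20x objective, two fields per well · Read-out – percent inhibition of filter-corrected integrated lipid droplet intensity per well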
SR-BI DiI-HDL act – activators of SR-BI mediated HDL lipid uptake. CHO ldlA[mSR-BI] cells, DiI-HDL uptake fluorescence, 3 h; 100 = double the neutral-control signal. activation, % at 12.5 µM. 0.096% of 320,000 active;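 active = mean replicate activation of at least 60% and every replicate at or above 60%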;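 note: 0% = median plate neutral-control signal and 100% = twice that signal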
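Test system: SR-BI-overexpressing, LDLR-lacking CHO cells; Medium: Ham's F12 with 0.5% BSA, HEPES 25 mM, pH 7.4; Schedule: 3 h, 37 °C; Technique: bottom-read fluorescence, 550/595 nm.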
AHR act – human AHR activation; 2.5% of 320,000 active; P35869; AHR-responsive luciferase reporter cells, luminescence; activation, % at 5 µM; AID 2796; in the data active = activation above about 47%;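 note: 0% = vehicle wells and 100% = reference agonist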
Starred values were filed as active, the others as inactive; nt = no result given.

SMILES	Yeast superoxide	SMARCA2 act	SR-BI HDL uptake	Hep lipid drop	SR-BI DiI-HDL act	AHR act
CCOc1ccc(-c2cc3cc(OC)c(OC)cc3c(C)n2)cc1	92	1	74*	12	-74	-7
Oc1[nH]c2c(Cl)cc(Cl)cc2c1N=NC(=S)NCC1CCCO1 (configuration not stated)	103	0	38	-8	-38	51*
Cc1ccc(NC(=O)Cn2ccnc2)cc1C	100	-3	-10	-2	10	59*
CCCc1nc2oc3ccccc3c(=O)c2c(=O)n1-c1ccccc1	96	2	nt	5	nt	100*
Cc1cccc(C(=O)O/N=C(\N)c2cccc([N+](=O)[O-])c2)c1	113	nt	22	nt	-22	6
O=C(Nc1nnc(C2CC2)s1)c1n[nH]c(=O)c2ccccc12	93	-2	-13	2	13	65*
N/C(=N\OC(=O)c1ccccc1)c1ccccn1	133	0	-10	-8	10	8
CCCCC1O[C@@H](C)[C@@H]2CN3CCc4c([nH]c5ccccc45)[C@@H]3C[C@@H]2N1C (some centres not stated)	nt	-1	nt	nt	nt	nt
CN1CC=C2C(C#N)=C(N)C(C#N)(C#N)C(CCc3ccccc3)C2C1 (configuration not stated)	98	nt	9	-10	-9	56*
Cc1sc2ncnc(Nc3ccc(N4CCOCC4)cc3)c2c1-c1ccccc1	103	-3	76*	-7	-76	21
CC1=NN(C(N)=S)C(=O)C1N=Nc1ccccc1 (configuration not stated)	114	0	-6	1	6	70*
COc1ccccc1-c1noc(-c2ccccc2C(=O)Nc2ccccc2)n1	102	0	-8	nt	8	47*
CC1CC1C(=O)Nc1nc(-c2cccs2)c(-c2cccs2)s1 (configuration not stated)	90	0	42	8	-42	78*
O=C(CCn1c(=S)[nH]c2ccccc2c1=O)NCCSCc1ccccc1	90	-3	-9	-5	9	1
COc1ccccc1NC(=S)N(Cc1ccco1)Cc1cc2cc(C)ccc2[nH]c1=O	81	-3	3	5	-3	71*
Cc1nc2ccccc2c2oc(C(=O)NCCN3CCN(C)CC3)cc12	99	0	-15	nt	15	0
C[C@H](CO)N1C[C@H](C)[C@@H](CN(C)C(=O)Nc2ccc3c(c2)OCO3)OCc2cn(nn2)CCCC1=O	nt	0	nt	nt	nt	nt
COc1cc(C(=O)Nc2ccc3c(c2)CCCN3C(=O)c2ccco2)c([N+](=O)[O-])cc1OC	98	-3	76*	nt	-76	2
CCOC(=O)C1=C(C(=O)OCC)C2N(Cc3ccc(C#N)cc3)c3ccccc3[C@@]23C[C@@H](C(=O)OC)N(S(=O)(=O)c2ccc(C#N)cc2)C3=N1 (some centres not stated)	nt	0	nt	nt	nt	nt
COC(=O)c1cc2c(c3c4cc(F)ccc4n(S(=O)(=O)c4ccccc4)c13)C(=O)N(Cc1ccco1)C2	nt	6	nt	nt	nt	nt
COc1ccc(NC(=O)CCCNS(=O)(=O)c2ccc3[nH]c(=O)oc3c2)cc1OC	nt	-2	nt	nt	nt	nt
COc1ccccc1CNC(=O)CNC(=O)[C@@H]1Cc2ccccc2CN1	111	-1	3	6	-3	2
CCOc1ccc(OCC)c(NC(=O)CN(c2ccc(OC)cc2)S(=O)(=O)c2c(C)noc2C)c1	89	-4	30	-65	-30	58*
O=C(Cc1c[nH]c2ccccc12)Nc1ccc(Nc2cccnc2)cc1	nt	-2	nt	nt	nt	nt
C=CCOc1c(Br)cc(CNn2c(C)n[nH]c2=S)cc1OC	97	-1	-21	8	21	48*
SMILES	Yeast superoxide	SMARCA2 act	SR-BI HDL uptake	Hep lipid drop	SR-BI DiI-HDL act	AHR act
Nc1ccc(F)c(CN2CCN(c3ncc(Cc4ccccc4)cn3)CC2)c1	nt	-3	nt	nt	nt	nt
CC(C)[C@H]1Cn2nnc(-c3ccccc3)c2Cn2c3ccccc3c(=O)n21	nt	0	nt	nt	nt	nt
CCCCn1c(SCC(=O)c2ccc(OCC)cc2)nc2cc(S(N)(=O)=O)ccc21	105	1	43	6	-43	48*
Cc1ccc(NC(=O)CCCCCN2C(=O)[C@@H]3Cc4ccccc4CN3C2=O)cc1	103	-1	-7	-6	nt	-3
O=C(NNC(=S)Nc1ccc(F)cc1)c1ccccc1OC(F)F	97	-3	-2	-9	2	92*
Cc1ccc(S(=O)(=O)Nc2cc(C(C(=O)OC(C)C)C(=O)C(F)(F)F)c(O)c3ccccc23)c(C)c1 (configuration not stated)	73	-3	3	-12	-3	48*
CN(C)S(=O)(=O)c1ccc(-c2csc(N/N=C/c3ccc(O)cc3)n2)cc1	102	-8	87*	19	-87	-7
COc1cccc(Nc2nc(-c3ccccc3)nc3ccccc23)c1	91	-3	63	-16	-63	54*
C=CCN(CC#Cc1ccccc1)Cc1ccc2c(c1)OCO2	nt	-2	nt	nt	nt	nt
S=c1[nH]c(-c2ccccc2)cn1/N=C/c1ccc(Br)cc1	82	1	10	-1	-10	54*
O=C(N/N=C/c1cn(Cc2ccccc2)c2ccccc12)c1ccncc1	113	-4	47	-15	-47	24
CCOc1ccc(C(=O)Nc2cccc(-c3ccc(N4CCOCC4)nn3)c2)cc1OCC	87	1	90*	nt	-90	9
COc1cccc(CNC(=O)[C@H]2CCCN2C(=O)[C@H]2CCCN2C(=O)c2ccc(F)c(C(F)(F)F)c2)c1	nt	-2	nt	nt	nt	nt
CSCc1c(C(=O)Nc2ccccc2N2CCOCC2)oc2ccccc12	92	1	5	nt	-5	18
O=C(Cc1cccs1)NNC(=S)NC(=O)c1ccccc1	125	-5	-1	-4	1	3
O=C(Nc1cccnc1)/C(N=Nc1cccnc1)=C(\O)c1ccccc1	95	4	-21	15	21	61*
Nn1c(SCC(=O)Nc2nccs2)nnc1-c1cc(-c2ccc(F)cc2)n[nH]1	nt	-2	nt	nt	nt	nt
COc1ccc2oc(=N)c(C(=O)Nc3ccccc3Cl)cc2c1	99	3	72*	-1	-72	3
O=C(CN1C(=O)C2(OCCCO2)c2ccccc21)NCc1ccccc1Cl	nt	-2	nt	nt	nt	nt
COc1cc(NC(=O)c2ccc3c(c2)OCCO3)ccc1NC(=O)c1ccccc1Cl	107	3	89*	-11	-89	-17
COc1ccc(-c2cc(C(=O)N3CCN(c4ccccc4)CC3)c3ccccc3n2)cc1OC	100	-2	18	1	-18	77*
O=C(CSc1nc2ccccc2nc1N1CCCC1)Nc1ccc(Cl)cc1	98	0	10	8	-10	4
O=c1oc2ccccc2c(Nc2ccc3ccccc3c2)c1[N+](=O)[O-]	105	nt	-17	nt	17	65*
C#CCN1CC(N(C)CCOC(=O)CC2C=CCC2)CS1(=O)=O (configuration not stated)	nt	0	nt	nt	nt	nt
C[C@@H]1CN([C@H](C)CO)C(=O)Cc2cc(NC(=O)Nc3ccccc3)ccc2O[C@@H]1CN(C)C(=O)Nc1ccc2c(c1)OCO2	120	-1	-3	nt	3	3
C#CCn1c(O)c(N=NC(=O)C(O)c2ccccc2)c2ccccc21 (configuration not stated)	94	0	1	-6	-1	67*
